# Screening data as filed in PubChem.
# DNA FID counter = fluorescent intercalator displacement, NS3 helicase counter-screen; DNA fluorescent intercalator displacement, fluorescence; inhibition, % at 7.9 µM; 0.17% of 290,000 active; in the data active = inhibition above about 37%;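 also: higher means more ethidium bromide displaced from hairpin DNA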
# CendR NRP1 mod = NRP-1/CendR interaction modulation; FAM-RPARPAR peptide binding to NRP-1, fluorescence polarization; O14786; inhibition, % at 25 µM; 0.85% of 360,000 active;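 active = inhibition or corrected inhibition above about 18%, plus a signal ratio from 0.5 to 1.5, limit read from the data, passing the limit was not always enough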
# HCV core dimer = blocks dimerization of HCV core protein. AID 1899. 0.33% of 300,000 active. inhibition, % at 5 µM. TR-FRET GST/Flag-core106 dimerization, 1536-well;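 active = inhibition above the mean of all tested compounds plus 3 SD, set per screening campaign, cut at about 45% in these data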
#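 Material: Tagged HCV core106 pair (GST and Flag) | Amount: GST-core106 13.5 nM, Flag-core106 17 nM | Medium: KF-containing HEPES buffer, pH 7.45, DTT, CHAPS, BSA | Reagent: Eu donor and XL665 acceptor anti-tag antibodies | Schedule: 4 h at 22.5 °C | Technique: Time-resolved FRET, ex 340 nm, em 617 and 671 nm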
# MEX-5 binding = C. elegans MEX-5 TCR-2 RNA binding activity; 0.38% of 300,000 active; activity score (negative = inhibition of binding), % at 10 µM; MEX-5/FITC-TCR2 RNA binding, fluorescence polarization; hits give low values; Q9XUB2;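 active = inhibition past about -25% in most replicates, and total fluorescence under double the plate's negative control median, limit read from the data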
# Target sequence (Q9XUB2 whole entry, looked up): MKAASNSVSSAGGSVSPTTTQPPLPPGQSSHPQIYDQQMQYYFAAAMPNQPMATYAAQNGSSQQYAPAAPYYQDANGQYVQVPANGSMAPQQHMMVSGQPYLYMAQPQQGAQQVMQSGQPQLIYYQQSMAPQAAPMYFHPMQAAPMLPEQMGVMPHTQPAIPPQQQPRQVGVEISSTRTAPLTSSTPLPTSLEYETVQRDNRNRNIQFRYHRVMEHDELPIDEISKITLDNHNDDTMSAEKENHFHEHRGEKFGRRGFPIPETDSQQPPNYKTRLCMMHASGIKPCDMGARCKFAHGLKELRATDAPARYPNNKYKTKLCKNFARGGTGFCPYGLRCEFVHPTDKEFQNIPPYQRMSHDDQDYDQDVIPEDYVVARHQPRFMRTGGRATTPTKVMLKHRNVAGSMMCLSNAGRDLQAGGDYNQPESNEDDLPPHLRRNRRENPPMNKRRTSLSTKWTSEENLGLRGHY
# Numbers stand for hits; n = inactive; u = inconclusive; x = no result given. Only some compounds are listed: those with a hit (about 1.5% of all), similar ones and a draw of the others.
SMILES,DNA FID counter,CendR NRP1 mod,HCV core dimer,MEX-5 binding
Cn1nc(C(C)(C)C)cc1NC(=O)C1(C)CCN1C(=O)c1ccccc1CCc1ccccc1 (stereo unspecified),x,n,x,x
COc1ccc(C)c2sc(N(CCN(C)C)C(=O)c3ccc(S(=O)(=O)N(C)c4ccccc4)cc3)nc12,x,n,x,x
COc1ccc(N/C(N)=N/c2nc(C)cc(C)n2)c(OC)c1,n,30,n,n
O=C1COc2ccc(C(=O)COC(=O)c3cc(S(=O)(=O)N4CCOCC4)ccc3F)cc2N1,n,n,n,n
CCCC(=O)N1CCOCC1c1cc(C(=O)NCc2ccccc2)no1 (stereo unspecified),x,n,x,x
Cn1c(O)c(C=Nc2ccc(N3CCOCC3)cc2)c(=O)n(C)c1=S,n,n,x,-27
CN1OC[C@@H]2CN3C(=O)N(c4ccccc4)c4ccccc4[C@@H]3C[C@@H]21,x,n,x,x
CCCCN(CC)CCCNC(=O)c1cn(CC)c2ccc(S(=O)(=O)N3CCc4ccccc4C3)cc2c1=O,40.6,n,n,n
O=C(NCCN1CCC(n2c(=O)[nH]c3ccccc32)CC1)c1cccs1,x,n,x,x
O=C1C=C(c2ccc(F)c(Cl)c2)C[C@@H](c2ccc(F)cc2)C1,x,24.5,x,x
OC[C@@H]1CN(CCN2CCOCC2)C[C@H](n2cnc3c(NC4CCC4)ncnc32)O1,x,n,x,x
O=C1C=C(c2cc(F)ccc2F)C[C@@H](c2ccc(Cl)cc2)C1,x,n,x,x
CCn1cc(C(=O)NCc2ccco2)c(=O)c2cc(S(=O)(=O)N3CCCCCC3)ccc21,n,n,n,n
COc1cc2cccc(OC)c(=O)c2c(O)c1OC,n,n,n,n
COCCNC(=O)c1cc2c(=O)n3cccc(C)c3nc2n(Cc2ccncc2)c1=N,n,n,n,n
COc1ccc(C(=O)c2cc([N+](=O)[O-])ccc2N2CCN(C)CC2)cc1,40,n,n,n
CC(=O)C(=Cc1ccc(Cl)cc1)C(=O)c1ccccc1,x,22.0,x,x
Cc1cccc(C(=O)NNC(=O)c2cc3cc4ccccc4nc3s2)c1,n,n,n,n
CCOc1ccc(N=Nc2c(=O)[nH]n3c(=O)cc(C)[nH]c23)cc1,n,n,n,-51
CC(C)CC(NS(=O)(=O)c1ccccc1)C(=O)O (stereo unspecified),n,n,n,n
O=C(CC[C@H]1O[C@@H](n2ccc(=O)[nH]c2=O)[C@H](O)[C@@H]1O)NCc1ccccc1,x,n,x,x
C[C@H](NC(=O)c1ncn2c1C(=O)NC[C@H]2C)c1ccccc1,x,n,x,x
Cc1cccc(NC(=O)Nc2nnc([C@H]3C[C@H](O)[C@@H](CO)O3)s2)c1,x,n,x,x
NC(Cc1ccc(F)cc1)c1csc(Nc2cc(NCc3ccco3)ncn2)n1 (stereo unspecified),x,n,x,x
Cc1cc(NC(=O)CSc2nc(N)c(NC(=O)c3ccc(F)c(F)c3)c(=O)[nH]2)no1,n,22.6,n,n
SMILES,DNA FID counter,CendR NRP1 mod,HCV core dimer,MEX-5 binding
O=C1C=C(c2ccc(-c3ccccc3)c(F)c2)C[C@@H](c2ccc(Cl)cc2)C1,x,n,x,x
CC(=O)c1ccc(N2C(=O)C3C(C2=O)C(C(=O)c2ccc(Cl)cc2)N2CCCC32)cc1 (stereo unspecified),n,x,x,x
CCO[C@@H]1OC(C(=O)NCc2ccccc2)=C[C@H](c2coc3ccccc3c2=O)[C@H]1CCCO,n,20,n,n
CCOC(=O)C1=C(c2ccccc2)OC(N)=C(C#N)C1C1CCCCC1 (stereo unspecified),n,n,n,n
COC(=O)/C=c1/s/c(=C(\C#N)C(=O)NCc2ccco2)n(-c2ccc(C)cc2)c1=O,n,n,56.9,n
N=c1c(C(=O)NCc2ccco2)cc2c(=O)n3ccccc3nc2n1Cc1ccc(Cl)cc1,n,n,67,n
CN1CCC(=C2c3ccccc3C(O)c3ccccc32)CC1 (stereo unspecified),n,n,n,n
COc1cc2nc(N3CCNCC3)nc(N)c2cc1OC,48.9,n,n,n
Cc1cc(NCCN2CCOCC2)c2ccc3ccccc3c2n1,47,n,n,n
O=C(COC(=O)c1ccccc1Oc1ccccc1)NCc1ccco1,n,n,73.8,n
Cc1ccc(Nc2cc(=O)oc3ccccc23)c(C)c1,n,n,n,n
CCCCc1cc(=O)oc2cc(C)c(CN3CCCC3)c(O)c12,n,n,51,n
CC1OC(CC(=O)O)CC2=C1C(=O)c1c(O)cccc1C2=O (stereo unspecified),x,35,x,x
O=C(c1ccccc1)[C@@H]1[C@@H]2C(=O)N(c3ccc(F)cc3)C(=O)[C@@H]2C2CCCN21 (stereo partly specified),n,n,n,u
CN(C)Cc1cc(O)c(CN(C)C)cc1O,n,n,n,-35
CCOc1cc(C2C(C#N)=C(N)Oc3n[nH]c(-c4ccncc4)c32)cc([N+](=O)[O-])c1O (stereo unspecified),n,32,n,n
CC1(C(=O)NS(=O)(=O)c2cccc(OC(F)F)c2)CCN1C(=O)Cc1ccccc1 (stereo unspecified),x,n,x,x
CC(=O)Oc1cc2cccc(OC(C)=O)c(=O)c2c(OC(C)=O)c1OC(C)=O,n,30.4,n,-61.3
O=C1[C@H]2[C@@H](c3ccc(C(F)(F)F)cc3)N[C@]3(CCCN(Cc4ccco4)C3=O)[C@H]2C(=O)N1Cc1ccccc1,x,n,x,x
Cn1cc(S(=O)(=O)NCCc2ccccc2)c(=O)n(C)c1=O,n,n,n,x
O=C(Nc1ccc(Oc2ccccc2)nc1)[C@H]1O[C@@H](n2ccc(=O)[nH]c2=O)[C@H](O)[C@@H]1O,x,n,x,x
COc1ccccc1C1N=C(c2ccccc2C)NO1 (stereo unspecified),n,n,n,n
C=C1CN(Cc2ccccc2)S(=O)(=O)c2ccccc21,x,24,n,n
COCCNC(=O)C1(C)Cc2c(-c3cccc(C(F)(F)F)c3)ccnc2O1 (stereo unspecified),x,n,x,x
O=C(/C=C/c1cccs1)NC(=S)NNC(=O)Cc1cccs1,n,29.3,n,n
SMILES,DNA FID counter,CendR NRP1 mod,HCV core dimer,MEX-5 binding
COc1cc(C(=O)OCC(=O)Nc2c(F)cccc2F)cc(OC)c1C,n,n,n,n
CCc1cc(=O)oc2cc(C)c(CN3CCCC(C)C3)c(O)c12 (stereo unspecified),n,n,61,n
COc1ccc(NC(=O)/C=C/c2cccc(Br)c2)cn1,n,n,n,-33.4
CC(C)CN1CCC(=O)N([C@H](CSc2ccc(Br)cc2)c2ccccc2)CC1,x,n,n,n
C[C@H](CO)N1C[C@H](C)[C@H](CN(C)C(=O)Nc2ccc(-c3cccs3)cc2)OCc2cnnn2CCCC1=O,x,n,x,x
CCOC(=O)c1cnc2c(C)cccc2c1NCCCN1CCOCC1,55,n,n,n
O=C1/C(=C\c2ccc(Br)o2)SC(=Nc2ccccc2)N1c1ccccc1,n,n,59,n
CN(C(=O)c1cc(COc2ccc(F)cc2Cl)on1)C1CCOC1 (stereo unspecified),x,n,x,x
O=C(N=Nc1c(O)[nH]c2ccc([N+](=O)[O-])cc12)c1cc(-c2ccccc2Cl)nc2ccccc12,n,n,47,n
Cc1ccc(S(=O)(=O)CCC(=O)OCc2cc(C)ccc2C)cc1,x,26.6,n,n
O=C1c2cccc3c([N+](=O)[O-])ccc(c23)C(=O)N1Cc1cccnc1,n,69.0,x,n
O=C([C@H]1O[C@@H](n2ccc(=O)[nH]c2=O)[C@H](O)[C@@H]1O)N(CCC1=CCCCC1)CC1CC1,x,n,x,x
